≈ marks a conversion by molar mass, not a printed value. Calls of active or inactive are those of the source. The rule behind the calls is not given here.
How the values were obtained:
[1] = Inhibition of Erk phosphorylation in human HT-29 cells; format: cell-based
Summary of the method: (§1)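 Values are means of two experiments, IC50 in nM.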

HT-29 = experiment: Antiproliferative activity against human HT-29 cells; format: functional, cell-based; summary of the method: as §1
[2] = molecular target: Dual specificity mitogen-activated protein kinase kinase; MEK1/2 (Homo sapiens, UniProt P36507+Q02750); experiment: Inhibition of human MEK using fluorescein-labelled Erk-tide as substrate after 20 mins by IMAP assay; summary of the method: as §1
[3] = Aqueous solubility of the compound at pH 7.4; format: physicochemical
[4] = Intrinsic clearance in rat hepatocytes assessed per 10^6 cells; format: ADME, cell-based, Hepatocyte; conditions: read-out: CLH
[5] = Cmax in mouse at 10 mg/kg, po; format: ADME, organism-based; design: dose 10 mg/kg, route oral; conditions: in vivo
Summary of the method: (§2)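 Female nude mice, single oral dose 10 mg/kg; plasma drug levels measured over time; Cmax and AUClast derived.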

[6] = AUC (0 to last) in mouse at 10 mg/kg, po; format: ADME, organism-based; design: time 0 - last, dose 10 mg/kg, route oral; conditions: plasma; summary of the method: as §2
Mus musculus [7] = experiment: Inhibition of Erk phosphorylation in PMA-stimulated whole blood in nude mouse bearing human HT-29 cells at 50 mg/kg, po after 1 hr; format: functional, organism-based; design: dose 50 mg/kg
Summary of the method: (§3)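 Nude mice bearing HT-29 tumours, dosed p.o. with vehicle (0 h) or 50 mg/kg compound; pERK measured in PMA-stimulated whole blood at 1, 6 and 18 h post dose. Plasma drug by LC–MS/MS; significance versus vehicle by one-way ANOVA with Bonferroni post test.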

Mus musculus [8] = experiment: Inhibition of Erk phosphorylation in PMA-stimulated whole blood in nude mouse bearing human HT-29 cells at 50 mg/kg, po after 6 hrs; format: functional, organism-based; design: dose 50 mg/kg; summary of the method: as §3
Mus musculus [9] = experiment: Inhibition of Erk phosphorylation in PMA-stimulated whole blood in nude mouse bearing human HT-29 cells at 50 mg/kg, po after 18 hrs relative to control; format: functional; conditions: HT-29, Blood; summary of the method: as §3
Mus musculus [10] = experiment: Inhibition of Erk phosphorylation in human HT-29 cells xenografted in nude mouse at 50 mg/kg, po after 18 hrs

Row | Structure (SMILES) | IC50 [1] [nM] | IC50 (HT-29) [nM] | IC50 [2] [nM] | also measured
1 | CNC(=O)c1c(Nc2ccc(I)cc2Cl)sc2c1CC(C)(C)CNC2=O | 224 | 1630 | 226 | 
2 | CCOC(=O)c1c(Nc2ccc(I)cc2F)sc2c1CC(C)(C)CNC2=O |  |  | 305 | 
3 | CC1(C)CNC(=O)c2sc(Nc3ccc(I)cc3F)c(C(=O)NC[C@H]3CCCN3)c2C1 | 22 | 120 | 42 | 
4 | CCOC(=O)c1c(Nc2ccc(I)cc2Cl)sc2c1CC(C)(C)CNC2=O |  |  | 2617 | 
5 | CC(C)(N)CNC(=O)c1c(Nc2ccc(I)cc2Cl)sc2c1CC(C)(C)CNC2=O | 13 | 113 | 18 | 
6 | CC(C)(N)CNC(=O)c1c(Nc2ccc(I)cc2F)sc2c1CC(C)(C)CNC2=O | 6 | 79 | 14 | solubility ([3]; aqueous, read-out: solubility): 210 µM (≈ 114 µg/mL); hepatocyte CLint [4]: 2.6 µL/min/1e6 cells; Cmax [5]: 323 ng/mL; AUC(0-t) [6]: 1240 ng·h/mL; inhibition (Mus musculus [7]): Active; inhibition (Mus musculus [8]): Active; inhibition in vivo at 50 mg/kg (Mus musculus [9]): 35%; inhibition (Mus musculus [10]): inactive
7 | CC1(C)CNC(=O)c2sc(Nc3ccc(I)cc3F)c(C(=O)NOC[C@H](O)CO)c2C1 | 51 | 1580 | 6 | 
8 | CC1(C)CNC(=O)c2sc(Nc3ccc(I)cc3Cl)c(C(=O)NOC[C@H](O)CO)c2C1 | 76 | 896 | 9 | 
9 | CC1(C)CNC(=O)c2sc(Nc3ccc(I)cc3F)c(C(=O)NOCCO)c2C1 | 18 | 340 | 7 | 
10 | CC1(C)CNC(=O)c2sc(Nc3ccc(I)cc3F)nc2C1 | 1540 | 8870 | 946 | 
11 | CC1(C)CNC(=O)c2sc(Nc3ccc(I)cc3F)c(C(=O)N[C@@H]3CCNC3)c2C1 | 9 | 54 | 8 | 
12 | CC1(C)CNC(=O)c2sc(Nc3ccc(I)cc3Cl)c(C(=O)N3CCNCC3)c2C1 | 45 | 1040 | 456 | 
13 | CC1(C)CNC(=O)c2sc(Nc3ccc(I)cc3Cl)c(C(N)=O)c2C1 | 92 | 596 | 13 | solubility ([3]; buffer): Insoluble
14 | CC1(C)CNC(=O)c2sc(Nc3ccc(I)cc3F)c(C(=O)O)c2C1 | 978 |  | 14 | 
15 | CC1(C)CNC(=O)c2sc(Nc3ccc(I)cc3F)c(C(=O)NCCCO)c2C1 | 140 | 6210 | 309 | 
16 | CC1(C)CNC(=O)c2sc(Nc3ccc(I)cc3Cl)c(C(=O)NCC[C@@H](O)CO)c2C1 | 717 | 12100 | 200 | 
17 | CC1(C)CNC(=O)c2sc(Nc3ccc(I)cc3F)c(C(=O)N[C@@H]3CCCNC3)c2C1 | 5 | 91 | 22 | 
18 | CC1(C)CNC(=O)c2sc(Nc3ccc(I)cc3Cl)c(C(=O)NC[C@@H](O)CO)c2C1 | 43 | 710 | 28 | 
19 | CC1(C)CNC(=O)c2sc(Nc3ccc(I)cc3F)c(C(N)=O)c2C1 |  | 158 | 9 | 
